Published values collected from several papers.
Each line is one published result; the experiments were not run side by side.
Target: Serine/threonine-protein kinase MRCK alpha (CDC42BPA, Homo sapiens, UniProt Q5VT25)

| SMILES | read-out | method | tested at | remaining binding [%] |
| --- | --- | --- | --- | --- |
| C[C@@H](c1ccc(-n2cnc3c(N)ncnc32)cc1)N1CCc2nn(C)c(Cc3ccccc3)c2C1=O | binding | competition with immobilised ligand | 0.1 µM | 91 |
| O=C(NCCCN1CCOCC1)c1ccc(Nc2ncc(Cl)c(-c3ccc(Cl)s3)n2)cc1 | binding | competition with immobilised ligand | 1 µM | 100 |
| Nc1ncc2c(n1)-c1c([nH]c3ccc(C#CC4CC4)cc13)CCCC2 | binding | competition with immobilised ligand | 1 µM | 88 |
| F[C@@H]1CCN(c2nccc(-c3cnn4ncccc34)n2)C1 | binding |  | 1 µM | 100 |
| COc1cc(-c2cn(C3CCc4c(F)cccc4N(CC(F)(F)F)C3=O)nn2)ccc1-n1cnc(C)c1 (stereo not shown) | cell-free assay | competition with immobilised ligand | 1 µM | 100 |
| O=C(c1ccc(Nc2nccc(-c3cc4ccccc4s3)n2)cc1)N1CCC(N2CCCC2)CC1 | binding | competition with immobilised ligand | 1 µM | 65 |
| CCN1CCN(Cc2ccc(C(=O)Nc3ccc(C)c(Oc4ccc5c(c4)CC(=O)N5)c3)cc2C(F)(F)F)CC1 | binding | competition with immobilised ligand | 1 µM | 100 |
| NS(=O)(=O)c1cc(NC(=O)Cc2ccccc2)ccc1Oc1cccc(Cl)c1 | cell-free assay | competition with immobilised ligand | 1 µM | 91 |
| N[C@H]1CCN(c2nccc(-c3cnn4ncccc34)n2)C1 | binding |  | 1 µM | 84 |
| Cc1noc([C@H]2C[C@@H](c3ccc(C(F)(F)F)cc3)CN(C(=O)N3CCS(=O)(=O)C3)C2)n1 | cell-free assay | competition with immobilised ligand | 1 µM | 100 |
| C=CC(=O)N1CCC(C(=O)NCC(=O)N2CCN(c3nc(-c4cnc(N)nc4C(F)F)nc(N4CCOCC4)n3)CC2)CC1 | binding | competition with immobilised ligand | 1 µM | 100 |
| CN(C)c1nccc(-c2cnc3ncccn23)n1 | binding |  | 1 µM | 83 |
| Cc1cc(-n2nc(Cc3cc(F)cc(C(F)(F)F)c3)nc2C)ccc1C(N)=O | cell-free assay | competition with immobilised ligand | 1 µM | 100 |
| O=C(Nc1c[nH]nc1C(=O)NC1CCNCC1)c1cc(F)cc(F)c1 | binding | competition with immobilised ligand | 1 µM | 95 |
| CN(CCCC(F)(F)F)c1nccc(-c2cnn3ncccc23)n1 | binding |  | 1 µM | 100 |
| O=C(NCc1ncc(C(F)(F)F)cc1Cl)c1ccc2c(c1)C1(CCS(=O)(=O)CC1)[C@@H](C1CC1)N2S(=O)(=O)c1ccc(F)cc1 | cell-free assay | competition with immobilised ligand | 1 µM | 100 |
| CN(C)c1nccc(-c2cnn3ncccc23)n1 | binding |  | 1 µM | 100 |
| O=C(c1ccc(Nc2ncc(Cl)c(-c3cc4ccccc4s3)n2)cc1)N1CCC(N2CCCC2)CC1 | binding | competition with immobilised ligand | 1 µM | 14 |
| COc1cnc(Nc2cccc(S(N)(=O)=O)c2)nc1N1CCN(c2ccccc2)C(=O)C1 | binding | competition with immobilised ligand | 1 µM | 100 |
| FC(F)(F)Oc1cccc(-c2cnc3ccc(-c4ccncc4)nn23)c1 | cell-free assay | competition with immobilised ligand | 5 µM | 69 |
| CN(c1nccc(-c2cnn3ncccc23)n1)C1CC1 | binding |  | 1 µM | 100 |
| CCC(=N\O)/C(C)=C/c1ccc(F)cc1 | cell-free assay | competition with immobilised ligand | 1 µM | 100 |
